Experimental data reported in ChEMBL document CHEMBL3351561, “Discovery of 9-(1-anilinoethyl)-2-morpholino-4-oxo-pyrido[1,2-a]pyrimidine-7-carboxamides as PI3Kβ/δ inhibitors for the treatment of PTEN-deficient tumours” (Bioorg Med Chem Lett, 2014).

Experiments:
Homo sapiens [1] = species: Homo sapiens; test: Ratio of IC50 for human recombinant PI3Kalpha to IC50 human recombinant PI3Kbeta
Method in brief: (§1)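 Ratio is taken from enzyme IC50 values, each the geometric mean of 3 or more determinations. In the PI3Kβ enzyme assay, functional enzyme concentration was measured experimentally. The tight-binding limit, half that concentration, is 10 nM, so β IC50 values near that floor set a cap on the ratio.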

Homo sapiens [2] = species: Homo sapiens; test: Ratio of IC50 for human recombinant PI3Kgamma to IC50 human recombinant PI3Kbeta; method in brief: as §1
[3] = molecular target: T1, Phosphatidylinositol 4,5-bisphosphate 3-kinase catalytic subunit beta isoform (Homo sapiens, UniProt P42338); test: Inhibition of PI3Kbeta in human MAD-MB-468 cells assessed as inhibition of Ser473 Akt phosphorylation by cellular potency assay
[4] = Buffer/octanol partition coefficient, log D of the compound at pH 7.4 by shake flask method; assay type: physicochemical
Method in brief: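 LogD at pH 7.4 was measured by shake-flask with a buffer/octanol volume ratio of 100:1.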

[5] = molecular target: T2, Phosphatidylinositol 4,5-bisphosphate 3-kinase catalytic subunit alpha isoform (Homo sapiens, UniProt P42336); test: Inhibition of human recombinant PI3Kalpha assessed as depletion of ATP substrate by Ultra Glo luciferase assay
Method in brief: (§2)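 Enzyme IC50s are reported as the geometric mean of 3 or more values.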

[6] = molecular target: T1, Phosphatidylinositol 4,5-bisphosphate 3-kinase catalytic subunit beta isoform; test: Inhibition of human recombinant PI3Kbeta assessed as depletion of ATP substrate by Ultra Glo luciferase assay; method in brief: as §2
[7] = molecular target: Phosphatidylinositol 4,5-bisphosphate 3-kinase catalytic subunit gamma isoform (Homo sapiens, UniProt P48736); test: Inhibition of human recombinant PI3Kgamma assessed as depletion of ATP substrate by Ultra Glo luciferase assay; method in brief: as §2
[8] = molecular target: T3, Phosphatidylinositol 4,5-bisphosphate 3-kinase catalytic subunit delta isoform (Homo sapiens, UniProt O00329); test: Inhibition of human recombinant PI3Kdelta assessed as depletion of ATP substrate by Ultra Glo luciferase assay; method in brief: as §2
T3 sequence (O00329 whole entry): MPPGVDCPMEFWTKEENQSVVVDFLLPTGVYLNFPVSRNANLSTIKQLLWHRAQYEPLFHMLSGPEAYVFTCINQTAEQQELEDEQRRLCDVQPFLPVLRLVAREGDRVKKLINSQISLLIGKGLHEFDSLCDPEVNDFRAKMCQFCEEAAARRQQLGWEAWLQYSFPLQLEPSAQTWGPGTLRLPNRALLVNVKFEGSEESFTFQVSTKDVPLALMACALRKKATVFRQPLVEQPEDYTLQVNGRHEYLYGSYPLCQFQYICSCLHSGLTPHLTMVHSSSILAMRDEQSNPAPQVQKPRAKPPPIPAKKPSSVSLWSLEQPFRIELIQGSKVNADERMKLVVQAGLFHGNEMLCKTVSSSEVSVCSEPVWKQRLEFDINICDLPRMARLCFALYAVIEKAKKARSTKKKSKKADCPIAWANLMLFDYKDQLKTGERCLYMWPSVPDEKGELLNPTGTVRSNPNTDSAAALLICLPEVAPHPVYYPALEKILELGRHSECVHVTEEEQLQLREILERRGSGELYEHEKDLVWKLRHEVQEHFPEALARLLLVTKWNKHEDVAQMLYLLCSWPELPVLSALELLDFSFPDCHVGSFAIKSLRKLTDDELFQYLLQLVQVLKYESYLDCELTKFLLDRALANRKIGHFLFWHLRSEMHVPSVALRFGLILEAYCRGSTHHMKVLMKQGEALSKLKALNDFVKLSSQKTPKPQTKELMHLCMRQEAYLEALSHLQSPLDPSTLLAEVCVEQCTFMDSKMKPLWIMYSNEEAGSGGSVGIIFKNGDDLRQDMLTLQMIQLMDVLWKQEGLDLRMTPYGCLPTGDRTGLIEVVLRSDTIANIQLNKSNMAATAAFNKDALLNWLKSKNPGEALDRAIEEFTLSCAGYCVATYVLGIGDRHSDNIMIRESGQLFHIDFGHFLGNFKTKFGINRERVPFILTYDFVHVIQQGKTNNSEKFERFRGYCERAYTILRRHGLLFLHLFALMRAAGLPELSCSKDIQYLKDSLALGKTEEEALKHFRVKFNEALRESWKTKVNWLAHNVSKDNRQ

[9] = molecular target: T2, Phosphatidylinositol 4,5-bisphosphate 3-kinase catalytic subunit alpha isoform; test: Inhibition of PI3Kalpha in human BT474 cells assessed as inhibition of […] Akt phosphorylation after 2 hrs by fluorescence assay; assay type: cell-based, BT-474
Method in brief: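 BT474 cells were seeded in DMEM with 10% FCS and 1% glutamine and left to adhere overnight, then treated with compound in DMSO for 2 h at 37 °C and 5% CO2. Cells were lysed with a phosphatase/protease-inhibitor buffer. Lysate was captured on anti-total-Akt plates, probed with anti-phospho-Akt Thr308 and an HRP secondary, and read by fluorescence (ex 325/em 420 nm). Values are the geometric mean of ≥2 determinations.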

Homo sapiens [10] = species: Homo sapiens; test: Ratio of IC50 for PI3Kalpha human BT474 cells to IC50 PI3Kbeta in human […] cells
[11] = Apparent permeability from apical (pH 6.5) to […] of human Caco2 cells; assay type: ADME, cell-based; conditions: Caco-2, pH 6.5

T2 sequence (P42336 whole entry, canonical isoform): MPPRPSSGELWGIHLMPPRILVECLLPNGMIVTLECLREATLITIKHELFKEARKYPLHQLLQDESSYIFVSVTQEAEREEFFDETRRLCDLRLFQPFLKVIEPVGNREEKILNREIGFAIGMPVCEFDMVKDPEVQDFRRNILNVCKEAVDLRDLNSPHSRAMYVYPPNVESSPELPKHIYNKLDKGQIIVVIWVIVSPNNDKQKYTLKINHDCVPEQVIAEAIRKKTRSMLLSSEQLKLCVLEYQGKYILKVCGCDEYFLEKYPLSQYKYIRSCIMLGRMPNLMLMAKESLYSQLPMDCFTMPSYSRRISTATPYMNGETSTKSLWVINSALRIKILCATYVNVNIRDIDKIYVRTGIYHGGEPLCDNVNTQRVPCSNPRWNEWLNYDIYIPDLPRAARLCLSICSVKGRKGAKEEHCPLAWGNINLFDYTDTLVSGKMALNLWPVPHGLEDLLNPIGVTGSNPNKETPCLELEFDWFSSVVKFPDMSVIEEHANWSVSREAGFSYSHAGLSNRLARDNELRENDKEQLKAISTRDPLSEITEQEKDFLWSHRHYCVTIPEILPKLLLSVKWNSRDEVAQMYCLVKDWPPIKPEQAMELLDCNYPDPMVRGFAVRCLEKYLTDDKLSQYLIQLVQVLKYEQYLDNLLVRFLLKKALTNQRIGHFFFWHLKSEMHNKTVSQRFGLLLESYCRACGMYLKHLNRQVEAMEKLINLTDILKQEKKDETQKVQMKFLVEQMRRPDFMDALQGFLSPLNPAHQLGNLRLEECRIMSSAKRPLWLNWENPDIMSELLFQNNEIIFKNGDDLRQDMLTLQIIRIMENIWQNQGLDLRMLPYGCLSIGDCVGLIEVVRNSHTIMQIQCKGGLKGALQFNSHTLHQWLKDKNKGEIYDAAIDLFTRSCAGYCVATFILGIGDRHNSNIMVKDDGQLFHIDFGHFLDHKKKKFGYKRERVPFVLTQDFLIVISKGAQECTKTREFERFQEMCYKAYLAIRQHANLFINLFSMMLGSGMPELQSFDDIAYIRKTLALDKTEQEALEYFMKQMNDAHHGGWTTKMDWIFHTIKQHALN
T1 sequence (P42338 whole entry, canonical isoform): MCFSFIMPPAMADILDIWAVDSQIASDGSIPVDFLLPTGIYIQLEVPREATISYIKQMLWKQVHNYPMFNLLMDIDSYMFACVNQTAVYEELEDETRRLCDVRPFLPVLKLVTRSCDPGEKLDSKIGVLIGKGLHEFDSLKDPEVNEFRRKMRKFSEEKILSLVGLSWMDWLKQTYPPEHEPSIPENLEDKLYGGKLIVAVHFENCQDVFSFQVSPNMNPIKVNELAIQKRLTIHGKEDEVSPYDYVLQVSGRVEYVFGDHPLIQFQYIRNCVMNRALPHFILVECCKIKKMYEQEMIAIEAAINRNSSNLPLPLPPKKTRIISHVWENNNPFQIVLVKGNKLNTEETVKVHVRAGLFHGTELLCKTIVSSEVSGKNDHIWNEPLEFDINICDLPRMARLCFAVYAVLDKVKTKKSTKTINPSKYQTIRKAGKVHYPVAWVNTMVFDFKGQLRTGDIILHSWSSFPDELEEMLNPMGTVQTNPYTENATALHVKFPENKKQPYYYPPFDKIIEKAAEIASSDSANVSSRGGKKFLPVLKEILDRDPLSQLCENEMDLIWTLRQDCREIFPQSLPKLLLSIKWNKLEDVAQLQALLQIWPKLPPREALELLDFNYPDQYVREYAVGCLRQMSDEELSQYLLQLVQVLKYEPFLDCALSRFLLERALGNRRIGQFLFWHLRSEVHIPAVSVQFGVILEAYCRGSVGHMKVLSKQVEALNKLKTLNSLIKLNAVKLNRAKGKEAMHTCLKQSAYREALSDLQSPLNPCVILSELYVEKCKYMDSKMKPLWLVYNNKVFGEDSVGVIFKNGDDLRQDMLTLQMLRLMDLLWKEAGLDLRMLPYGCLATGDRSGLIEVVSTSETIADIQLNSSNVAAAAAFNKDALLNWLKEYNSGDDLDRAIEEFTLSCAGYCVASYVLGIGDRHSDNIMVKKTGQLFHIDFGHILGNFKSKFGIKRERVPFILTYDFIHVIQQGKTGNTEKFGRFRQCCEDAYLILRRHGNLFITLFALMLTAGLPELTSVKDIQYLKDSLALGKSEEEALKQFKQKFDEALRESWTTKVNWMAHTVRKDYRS
Chain of Phosphatidylinositol 4,5-bisphosphate 3-kinase catalytic subunit gamma isoform (P48736 whole entry, canonical isoform): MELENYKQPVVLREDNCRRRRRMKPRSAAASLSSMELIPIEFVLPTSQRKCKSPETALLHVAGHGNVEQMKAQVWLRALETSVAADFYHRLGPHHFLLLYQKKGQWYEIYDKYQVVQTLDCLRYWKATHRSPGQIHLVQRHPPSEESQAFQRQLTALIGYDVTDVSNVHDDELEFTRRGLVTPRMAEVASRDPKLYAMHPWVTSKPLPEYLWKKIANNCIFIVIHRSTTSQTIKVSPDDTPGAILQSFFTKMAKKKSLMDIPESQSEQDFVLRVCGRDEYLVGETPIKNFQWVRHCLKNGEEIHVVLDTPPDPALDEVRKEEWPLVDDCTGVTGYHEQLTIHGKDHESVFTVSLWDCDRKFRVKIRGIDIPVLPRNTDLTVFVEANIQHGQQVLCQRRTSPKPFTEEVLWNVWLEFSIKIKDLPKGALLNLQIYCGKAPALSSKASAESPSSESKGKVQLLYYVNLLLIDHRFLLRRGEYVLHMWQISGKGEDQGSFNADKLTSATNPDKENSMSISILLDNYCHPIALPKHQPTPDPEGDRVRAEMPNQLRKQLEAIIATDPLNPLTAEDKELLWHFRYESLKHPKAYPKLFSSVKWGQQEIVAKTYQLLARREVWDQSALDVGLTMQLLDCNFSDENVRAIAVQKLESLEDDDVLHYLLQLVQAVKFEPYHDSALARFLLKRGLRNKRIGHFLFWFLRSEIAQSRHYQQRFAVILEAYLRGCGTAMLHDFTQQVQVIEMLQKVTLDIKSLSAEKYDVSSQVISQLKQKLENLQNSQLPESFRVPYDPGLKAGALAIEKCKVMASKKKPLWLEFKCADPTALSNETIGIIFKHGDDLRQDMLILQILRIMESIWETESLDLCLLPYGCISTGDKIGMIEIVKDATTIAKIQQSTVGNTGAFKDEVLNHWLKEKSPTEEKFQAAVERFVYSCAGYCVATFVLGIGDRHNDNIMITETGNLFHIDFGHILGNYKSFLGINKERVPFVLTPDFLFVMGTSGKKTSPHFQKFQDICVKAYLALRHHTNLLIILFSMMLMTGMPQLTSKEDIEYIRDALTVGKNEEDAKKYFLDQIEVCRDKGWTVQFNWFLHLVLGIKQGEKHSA

Row | Ratio IC50 (Homo sapiens [1]) | Ratio IC50 (Homo sapiens [2]) | IC50 [3] | logD [4] | IC50 [5] | IC50 [6] | IC50 [7] | IC50 [8] | IC50 [9] | Papp A→B [11] | Compound | Ratio IC50 (Homo sapiens [10])
1 | 50 | 550 | 156 nM | 2.4 | 560 nM | 11 nM | 6000 nM | 110 nM | 9600 nM |  | CC(Nc1ccccc1)c1cc(C(=O)N(C)C)cn2c(=O)cc(N3CCOCC3)nc12 (single isomer, unassigned; (+)) | 60
2 |  |  | 8 nM | 1.7 | 370 nM | 8 nM | 6900 nM | 85 nM | 2200 nM | 0.2 ×10⁻⁶ cm/s | CC(Nc1ccccc1)c1cc(C(=O)NCCN(C)C)cn2c(=O)cc(N3CCOCC3)nc12 (single isomer, unassigned; (-)) | 
